Measured values as given in ChEMBL document CHEMBL1124955, “2-substituted-1-naphthols as potent 5-lipoxygenase inhibitors with topical antiinflammatory activity” (J Med Chem, 1990).

How the values were obtained:
[1] = target: T1, Cyclooxygenase (Bos taurus, UniProt O62664+O62698); assay: In vitro inhibition of Prostaglandin G/H synthase in BSV cell line.; format: cell-based
T1 sequence (O62664 whole entry): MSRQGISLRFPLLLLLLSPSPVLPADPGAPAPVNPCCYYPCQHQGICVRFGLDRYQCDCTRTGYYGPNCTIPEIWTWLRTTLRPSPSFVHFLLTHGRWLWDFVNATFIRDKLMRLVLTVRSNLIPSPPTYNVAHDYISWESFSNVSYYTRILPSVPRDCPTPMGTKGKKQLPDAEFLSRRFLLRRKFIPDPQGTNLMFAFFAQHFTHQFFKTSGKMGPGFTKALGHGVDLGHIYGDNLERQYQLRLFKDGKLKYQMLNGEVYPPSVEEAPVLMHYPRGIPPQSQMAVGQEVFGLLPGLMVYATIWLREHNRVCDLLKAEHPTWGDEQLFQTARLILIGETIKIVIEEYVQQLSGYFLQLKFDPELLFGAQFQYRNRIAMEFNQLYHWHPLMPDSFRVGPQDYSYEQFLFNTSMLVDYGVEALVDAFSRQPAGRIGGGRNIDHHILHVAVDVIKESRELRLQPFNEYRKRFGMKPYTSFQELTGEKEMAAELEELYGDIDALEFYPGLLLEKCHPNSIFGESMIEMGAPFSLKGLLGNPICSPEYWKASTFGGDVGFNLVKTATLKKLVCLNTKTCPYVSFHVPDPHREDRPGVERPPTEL
T1 sequence (O62698 whole entry): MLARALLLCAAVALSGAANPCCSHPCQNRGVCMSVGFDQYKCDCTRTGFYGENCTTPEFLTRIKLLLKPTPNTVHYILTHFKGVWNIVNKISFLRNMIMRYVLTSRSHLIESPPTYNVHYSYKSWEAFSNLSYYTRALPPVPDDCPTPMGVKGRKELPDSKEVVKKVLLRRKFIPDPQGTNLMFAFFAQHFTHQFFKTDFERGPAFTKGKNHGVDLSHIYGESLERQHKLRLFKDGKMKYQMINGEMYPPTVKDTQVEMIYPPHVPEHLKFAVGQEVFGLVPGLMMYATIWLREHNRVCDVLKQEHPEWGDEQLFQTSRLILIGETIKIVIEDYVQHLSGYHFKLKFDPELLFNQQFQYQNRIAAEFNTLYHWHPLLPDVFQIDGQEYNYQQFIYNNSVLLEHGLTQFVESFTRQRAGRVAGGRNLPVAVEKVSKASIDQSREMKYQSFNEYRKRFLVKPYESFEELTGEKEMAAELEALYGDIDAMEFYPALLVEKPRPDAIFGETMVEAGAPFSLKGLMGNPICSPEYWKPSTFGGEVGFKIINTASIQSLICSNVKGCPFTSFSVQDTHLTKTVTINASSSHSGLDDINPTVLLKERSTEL

[2] = target: T2, Polyunsaturated fatty acid 5-lipoxygenase (Rattus norvegicus, UniProt P12527); assay: Ability to inhibit 5-lipoxygenase by using a crude preparation of the cytosolic enzyme from the rat basophilic leukemia (RBL-1) cell line; format: cell-based
T2 sequence (P12527 whole entry): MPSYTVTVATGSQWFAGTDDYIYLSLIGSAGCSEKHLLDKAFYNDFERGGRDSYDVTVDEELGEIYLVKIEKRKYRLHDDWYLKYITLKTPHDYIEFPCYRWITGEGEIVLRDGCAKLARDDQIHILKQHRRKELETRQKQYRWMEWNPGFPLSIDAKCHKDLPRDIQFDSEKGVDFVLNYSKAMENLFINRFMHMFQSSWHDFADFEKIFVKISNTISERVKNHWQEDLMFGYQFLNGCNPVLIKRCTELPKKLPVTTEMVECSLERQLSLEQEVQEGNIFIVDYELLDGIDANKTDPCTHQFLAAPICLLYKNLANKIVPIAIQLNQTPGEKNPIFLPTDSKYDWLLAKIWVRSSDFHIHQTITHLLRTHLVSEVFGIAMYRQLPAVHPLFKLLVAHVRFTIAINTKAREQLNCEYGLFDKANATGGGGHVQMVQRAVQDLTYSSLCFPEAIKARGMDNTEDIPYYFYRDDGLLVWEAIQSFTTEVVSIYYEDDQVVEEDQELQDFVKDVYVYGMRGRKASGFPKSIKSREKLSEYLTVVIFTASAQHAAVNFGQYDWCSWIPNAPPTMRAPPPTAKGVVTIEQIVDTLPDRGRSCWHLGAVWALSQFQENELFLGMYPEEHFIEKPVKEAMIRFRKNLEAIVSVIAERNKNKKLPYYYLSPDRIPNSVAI
Procedure, shortened: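 Crude cytosolic enzyme (supernatant) from RBL-1 cells, amount giving net 3300–3800 dpm 5-HETE (9–20 μg cell protein/assay). Enzyme is preincubated 5 min at 37 °C, pH 7.0, with compound (in 5% DMSO/Tris pH 8.5) in phosphate buffer with EDTA, gelatin, glutathione, CaCl2 and 0.012 mM indomethacin. Reaction is started with 0.042 mM final [14C]arachidonic acid and stopped by freezing after 2 min.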

[3] = system: Mus musculus; assay: Percentage inhibition of the mouse arachidonic acid induced ear edema assay (AA) at a dose of 100 ug/ear; format: functional
Procedure, shortened: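 Groups of 10 male CF1 mice (18–20 g). Compound in acetone is applied topically to both ears just before 1 mg arachidonic acid in acetone is applied to one ear; the other ear serves as control. Mice are killed 60 min later and 6-mm ear punches weighed; swelling is the weight difference. %Inhibition = [(C−T)/C]×100, with Student's t test.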

Compound | IC50 [1] [nM] | IC50 [2] [nM] | Inhibition [3] [%]
Cl.Nc1c(Cc2ccccc2)ccc2ccccc12 | 18000 | 9100 | 35
Cc1cc(Cc2ccccc2)c(O)c2ccccc12 |  | 20 | 62
Oc1c(CCc2ccccc2)ccc2ccccc12 |  | 140 | 69
CCOC(=O)/C=C/c1ccc2ccccc2c1O | 11000 | 45 | 0
CC(C)(C)c1ccc2ccccc2c1O | 37000 | 180 | 67
CC(=O)c1cc(Cc2ccccc2)c(O)c2ccccc12 |  | 510 | 16
Oc1c(Cc2ccc(F)cc2)ccc2ccccc12 |  | 130 | 76
Cc1ccc2ccccc2c1O | 3000 | 130 | 73
Oc1c(Cc2ccccc2)cccc1Cc1ccccc1 | 52000 | 8800 | 21
CC(Cc1ccc(O)c(O)c1)C(C)Cc1ccc(O)c(O)c1 (centres undefined) [NORDIHYDROGUAIARETIC ACID] | 14000 |  | 25
CS(=O)(=O)c1ccc(Cc2ccc3ccccc3c2O)cc1 |  | 240 | 0
Oc1c(Cc2cccc(C(F)(F)F)c2)ccc2ccccc12 |  | 270 | 67
O=C(O)c1cc(Cc2ccccc2)c(O)c2ccccc12 |  | 5800 | 3
Oc1c(Cc2ccccc2)cc(Br)c2ccccc12 |  | 77 | 33
COc1cc2ccc(Cc3ccccc3)c(O)c2cc1OC |  | 1700 | 33
CSc1ccc(Cc2ccc3ccccc3c2O)cc1 |  | 48 | 76
NS(=O)(=O)c1cc(Cc2ccccc2)c(O)c2ccccc12 |  | 9400 | 3
CC(c1ccccc1)c1ccc2ccccc2c1O (centres undefined) | 8700 | 70 | 45
O=[N+]([O-])c1cc(Cc2ccccc2)c(O)c2ccccc12 |  | 48000 | 28
COc1cccc2c(O)c(Cc3ccccc3)ccc12 |  | 100 | 69
Oc1c(Cc2ccc(Br)cc2)ccc2ccccc12 |  | 68 | 50

Compound | IC50 [1] [nM] | IC50 [2] [nM] | Inhibition [3] [%]
CCOc1ccccc1Cc1ccc2ccccc2c1O |  | 570 | 51
Cc1ccc(C)c2c(O)c(Cc3ccccc3)ccc12 |  | 120 | 52
O=[N+]([O-])c1ccc(Cc2ccc3ccccc3c2O)cc1 |  | 48 | 58
Oc1c(Cc2ccncc2)ccc2ccccc12 |  | 140 | 62
OC(c1ccccc1)c1ccc2ccccc2c1 (centres undefined) |  | 40000 | 16
Oc1ccc(Cc2ccccc2)c2ccccc12 | 5900 | 820 | 42
COc1ccc2c(O)c(Cc3ccccc3)ccc2c1 |  | 1900 | 76
COc1cccc(Cc2ccc3ccccc3c2O)c1 |  | 110 | 72
Oc1c(Cc2ccc(OCc3ccccc3)cc2)ccc2ccccc12 |  | 72 | 12
Oc1c(Cc2ccc(Cl)cc2)ccc2ccccc12 |  | 39 | 66
CS(=O)(=O)c1cc(Cc2ccccc2)c(O)c2ccccc12 |  | 40000 | 15
CCOc1ccc(Cc2ccc3ccccc3c2O)cc1 |  | 62 | 68
Oc1c(Cc2cccc(Br)c2)ccc2ccccc12 |  | 88 | 55
CCOC(=O)c1cc(Cc2ccccc2)c(O)c2ccccc12 |  | 160 | 16
Oc1c(/C=C\c2ccccc2)ccc2ccccc12 | 13000 | 160 | 65
CCOC(=O)CCc1ccc2ccccc2c1O | 13000 | 58 | 69
Oc1cc(Cc2ccccc2)cc2ccccc12 | 2700 | 690 | 28
CN(C)c1ccc(Cc2ccc3ccccc3c2O)cc1 |  | 140 | 67
COc1ccc(Cc2ccc3ccccc3c2O)cc1OC |  | 51 | 60
Cc1ccccc1Cc1ccc2ccccc2c1O |  | 120 | 66
Oc1c(Cc2ccco2)ccc2ccccc12 |  | 37 | 84

Compound | IC50 [1] [nM] | IC50 [2] [nM] | Inhibition [3] [%]
Oc1c(Cc2ccccc2)cc(-c2ccccc2)c2ccccc12 |  | 56 | 26
Oc1cccc2ccccc12 [1-NAPHTHOL] | 2000 | 3600 | 59
O=C(c1ccccc1)c1cc(Cc2ccccc2)c(O)c2ccccc12 |  | 54 | 41
CC(=O)Oc1c(Cc2ccccc2)ccc2ccccc12 | 240000 |  | 63
COc1ccc(Cc2ccc3ccccc3c2O)cc1 |  | 75 | 85
Oc1c(Cc2cccnc2)ccc2ccccc12 |  | 230 | 46
O=C(O)CCCCc1ccc2ccccc2c1O | 720000 | 4200 | 9
COc1ccc2ccc(Cc3ccccc3)c(O)c2c1 |  | 3500 | 52
COc1cc(Cc2ccccc2)c(O)c2ccccc12 |  | 31 | 69
Oc1c(Cc2cccs2)ccc2ccccc12 |  | 60 | 84
Oc1c(Cc2cccc(Oc3ccccc3)c2)ccc2ccccc12 |  | 83 | 60
Oc1c(Cc2ccc3ccccc3c2)ccc2ccccc12 |  | 58 | 52
Cc1ccc(Cc2ccc3ccccc3c2O)cc1 |  | 24 | 79
Cn1cccc1Cc1ccc2ccccc2c1O |  | 140 | 72
Cn1ccnc1Cc1ccc2ccccc2c1O |  | 3500 | 9
Oc1c(Cc2ccc(Cl)c(Cl)c2)ccc2ccccc12 |  | 180 | 58
Cc1cc(C)c2ccc(Cc3ccccc3)c(O)c2c1 |  | 62 | 44
Oc1c(Cc2ccccn2)ccc2ccccc12 |  | 390 | 56
Oc1cc2ccccc2cc1Cc1ccccc1 | 35000 | 7200 | 33
Oc1c(Cc2ccc3c(c2)OCO3)ccc2ccccc12 |  | 40 | 78
Oc1c(Cc2cccc(Cl)c2)ccc2ccccc12 |  | 52 | 67
